Source: PubChem (NMMLSC)
MEKK3 PB1 HTS – MEKK3-MEK5 PB1 interaction, increase or decrease; actives 1.4% (n = 290,000); binding response (% of control), % at 10 µM; bead-based flow cytometry, Alexa488-MEK5 binding to MEKK3; actives lie on both sides; 0 = blocked by unlabeled MEK5, 100 = vehicle; AID 1529;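 active = binding response more than 3 SD above or below the average of its plate-row segment, actives on both sides; inconclusive = wells at one plate position flagged as instrument error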;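 also: Alexa488 bead fluorescence after subtracting the streptavidin-only scavenger bead signal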
ABCG2 inh – human ABCG2 inhibition, ABCB1 as counter-screen. IgMXP3 cells, JC-1 efflux, flow cytometry. inhibition, % at 6.6 µM. Q9UNQ0. actives 0.1% (n = 190,000). AID 1325;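 active = inhibition above 80%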;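 also: 0% = DMSO and 100% = nicardipine control wells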
Target sequence (Q9UNQ0 whole entry, looked up): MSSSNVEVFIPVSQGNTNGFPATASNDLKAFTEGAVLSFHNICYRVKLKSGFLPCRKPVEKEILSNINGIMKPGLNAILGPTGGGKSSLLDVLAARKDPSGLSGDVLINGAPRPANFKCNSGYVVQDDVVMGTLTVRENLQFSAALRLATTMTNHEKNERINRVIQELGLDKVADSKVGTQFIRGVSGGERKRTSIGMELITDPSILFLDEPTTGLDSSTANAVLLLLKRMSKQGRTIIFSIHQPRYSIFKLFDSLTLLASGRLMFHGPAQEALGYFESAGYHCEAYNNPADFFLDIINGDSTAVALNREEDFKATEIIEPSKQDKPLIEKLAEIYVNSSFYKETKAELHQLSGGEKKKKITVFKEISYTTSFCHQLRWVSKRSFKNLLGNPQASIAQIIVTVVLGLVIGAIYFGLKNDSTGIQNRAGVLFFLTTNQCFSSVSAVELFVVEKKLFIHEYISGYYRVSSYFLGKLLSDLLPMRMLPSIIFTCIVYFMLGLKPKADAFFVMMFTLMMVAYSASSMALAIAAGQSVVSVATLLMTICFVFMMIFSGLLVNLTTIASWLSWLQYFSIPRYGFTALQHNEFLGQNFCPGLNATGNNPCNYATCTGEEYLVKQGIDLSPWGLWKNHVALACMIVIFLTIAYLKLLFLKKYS
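Incubation: cells with compound and JC-1, 10 min at 25 °C, rotating, no wash / Test system: IgMXP3 (ABCG2) plus far-red-tagged CCRF-Adr (ABCB1) cells / Compound dosing: one concentration, 6.6 µM final / Also added: JC-1 fluorescent substrate / Evaluation: efflux inhibition in percent versus controls / Detection: flow cytometry, 530 nm JC-1 signal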
ABCB1 inh – human ABCB1 inhibition, ABCG2 as counter-screen; P08183; CCRF-Adr cells, JC-1 efflux, flow cytometry; inhibition, % at 6.6 µM; actives 0.067% (n = 190,000); AID 1326; in the data active = inhibition above about 40%;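 also: 0% = vehicle and 100% = reference inhibitor; higher value means more JC-1 retained so stronger ABCB1 efflux block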
MEKK2 WT-MEK5 – raises or lowers MEK5 binding to wildtype human MEKK2 PB1 domain; Q9Y2U5; bead flow cytometry, Alexa488-MEK5 binding to MEKK2 WT; actives lie on both sides; binding response (% of control), % at 10 µM; actives 1.1% (n = 290,000); AID 1531; in the data active = binding response below about 67% or above about 130%; inconclusive = no clear call, values can overlap the other calls; inactive = in between
MEKK2mut PB1 HTS – signal of MEK5 binding to mutant human MEKK2 PB1 domain; actives 0.35% (n = 290,000); bead flow cytometry, Alexa488-MEK5 binding to MEKK2 mutant; percent response, % at 10 µM; AID 1530; in the data active = percent response above about 24%, passing the limit was not always enough
Numbers without * were called inactive; ? = inconclusive; . = no result shown; + = active, no number; [ ] = dose if it differs, or a comment. A selection: hits, their analogues and other compounds. The true share with any hit is near 2.3%.

SMILES | MEKK3 PB1 HTS | ABCG2 inh | ABCB1 inh | MEKK2 WT-MEK5 | MEKK2mut PB1 HTS
CC(=O)OCCCNc1cc(Sc2ccc(C)cc2)c2nonc2c1[N+](=O)[O-] | 130* | 1 | 0 | 105 | 1
Cc1cccc2c1-c1sc(C(=O)NCCCN3CCCC(C)C3)cc1CO2 (configuration not stated) | 105 | . | . | 171* | 24*
COCCCN1C(=O)c2ccc(C(=O)OCC(=O)N(C)c3ccccc3)cc2C1=O | 106 | 0 | 0 | 102 | 0
O=C(NCc1ccc2c(c1)OCO2)c1ccc(Br)cc1 | 99 | . | . | 108 | 4
Cc1ccc(-c2csc3nc4c5ccccc5c(NCCCN(C)C)nn4c(=O)c23)cc1 | 107 | -3 | -1 | 195* | 65*
CCN(CCO)C(=O)c1ccc2nc(Cc3ccc(OC)cc3)oc2c1 | 106 | . | . | 113 | 6
OCCN1CCN(C(c2cccs2)c2ccc3cccnc3c2O)CC1 (configuration not stated) | 97 | . | . | 68*[inhibitor] | -11
Cc1ccc(S(=O)(=O)N2CCC(NC(=O)C3CCCCC3)CC2)cc1 | 99 | . | . | 97 | -2
CCOc1cccc2sc(N(CCN(C)C)C(=O)c3cc4ccccc4cc3OC)nc12 | 101 | . | . | 149* | 19
C=CCn1cc(/C=C/c2cc[n+](C)cc2)c2ccccc21 | 99 | . | . | 108 | 0
CC(=O)c1ccc(N2CCN(S(=O)(=O)c3cc4c(cc3C)NC(=O)CO4)CC2)cc1 | 1.0*[inhibitor] | . | . | 0.0*[inhibitor] | -21
Cc1ccc(C(C)C)c(OCc2nn(CC(=O)c3ccc(Cl)cc3)c3[n+]2CCCCC3)c1 | 91 | 2 | 0 | 192* | 18
COc1ccccc1NC(=O)CSc1nnnn1-c1ccccc1F | 98 | . | . | 100 | 3
CSC1=NSC2=NC(=O)/C(=C/c3coc4ccc(O)cc4c3=O)C(=N)N12 | 125 | 1 | + | 88 | 14
COc1ccc(NC(=O)CN2CCC(NC(=O)C3CCCCC3)CC2)cc1 | 105 | 2 | 0 | 106 | 3
CN1Cc2sc(NC(=S)NC(=O)c3ccccc3)c(C#N)c2CC1(C)C | 93 | . | . | -14* | 11
CC(=O)c1ccc(S(=O)(=O)N(CCCO)Cc2cc3cc(C)ccc3[nH]c2=O)cc1 | 105 | . | . | 108 | 6
O=C(c1ccc2[nH]c3c(c2c1)CCCC3)N1CCN(c2ccc(F)cc2)CC1 | 100 | 5 | 0 | 103 | -1
CCN(C(=O)COC(=O)c1c(-c2ccccc2)noc1C)c1c(N)n(Cc2ccccc2)c(=O)[nH]c1=O | 96 | . | . | 97 | 4
O=C(/C=C1\NC2(CCCC2)Cc2ccccc21)C(=O)N/N=C/c1ccccc1O | 174* | -6 | -1 | 102 | 0
CN(C)c1ccc(NC(=O)CCN2CCN(c3ccccn3)CC2)cc1 | 97 | . | . | 99 | 0
Cc1c(C(=S)Nc2ccccc2)cnn1-c1ccc([N+](=O)[O-])cc1 | 92 | 60 | 0 | 4.0* | 8
CCc1ccc(C(=O)NCc2cnn(C)c2)s1 | 103 | 4 | 1 | 106 | 3
CCN(c1ccccc1)S(=O)(=O)c1ccc(C(=O)N(CCCN(C)C)c2nc3cc4c(cc3s2)OCO4)cc1 | 106 | . | . | 158* | 25*
CCCOc1cc(N(CC)CC)ccc1/C=C(/C#N)c1nc2ccc(C)cc2[nH]1 | 111 | 44 | 26 | 57* | 87*
SMILES | MEKK3 PB1 HTS | ABCG2 inh | ABCB1 inh | MEKK2 WT-MEK5 | MEKK2mut PB1 HTS
CCOc1cccc2sc(N(CCCN(C)C)C(=O)c3ccc(S(=O)(=O)N(C)Cc4ccccc4)cc3)nc12 | 111 | . | . | 233* | 62*
CC1CCCCN1C(=O)c1ccc(CS(=O)(=O)Cc2ccccc2)cc1 (configuration not stated) | 106 | . | . | 115 | 8
CC(C)c1ccc(NC2CCCN(C(=O)c3ccoc3)C2)cc1 (configuration not stated) | 106 | . | . | 102 | 12
Cn1nccc1C(=O)N(CCN1CCCCC1)CC1CCCN(C2CCCC2)C1 (configuration not stated) | 103 | . | . | 110 | 3
O=C(CCCn1nnnc1CN1CCOCC1)N1CCC(c2ccccc2Cl)C1 (configuration not stated) | 97 | . | . | 104 | 4
CCCc1nn2c(=O)cc(COc3ccc(NC(=O)c4ccco4)cc3)nc2s1 | 99 | . | . | 104 | 3
C#CCOCCOCCOCCNc1nc(N2CCN(C(=O)C([C@@H](C)CC)n3cc(C(N)CC(C)C)nn3)CC2)nc(N2CCN(C(=O)[C@H](CCC(=O)O)n3cc(C(N)Cc4ccc(O)cc4)nn3)CC2)n1 (some centres not stated) | 105 | -1 | 0 | 113 | 9
Cc1ccccc1-c1nc(CN2CCC(C(=O)NCCCN3CCCC3)CC2)c(C)o1 | 102 | 2 | 1 | 198* | 51*
O=C(Nc1ccc(F)cc1F)c1ccccc1NC(=O)C1CC=CCC1C(=O)O (configuration not stated) | 102 | . | . | 105 | 7
N=c1c2c(ncn1CCCO)Oc1cc(O)ccc1C2c1ccccc1 (configuration not stated) | 106 | . | . | -4.0* | 4
CCn1c2ccccc2c2cc(NC(=O)CN3CCCC3)ccc21 | 100 | . | . | 139* | 19
CCc1cc2ccccc2nc1Cl | 102 | 1 | 0 | 93 | -6
CCn1c(C)c(C)c2cc(C(=O)NCCCN3CCCCC3C)ccc21 (configuration not stated) | 103 | . | . | 17* | 41*
CSc1ccc(/C=N/N2CCN(C)CC2)cc1 | 93 | 3 | 1 | 99 | -4
CCC(=O)Nc1nnc(S(=O)(=O)N(C)c2cc(C)cc(C)c2)s1 | 108 | . | . | 103 | 10
CCC(=O)c1ccc(N2CCN(C(=O)c3cccs3)CC2)c(F)c1 | 101 | . | . | 103 | -2
COc1ccc(CN2CCOCCOCCOCCOCC2)cc1 | 94 | . | . | -3.0* | 19
CCC1CCCCN1CCCNC(=O)c1ccc(/C=C2/Sc3ccccc3NC2=O)cc1 (configuration not stated) | 104 | . | . | 151* | 15
O=C(NCCc1ccccc1)C1=CCN(S(=O)(=O)c2ccccc2)CC1 | 93 | . | . | 96 | -10
Cc1c(NC(=O)CSc2nnc3c4ccccc4n(CCc4ccccc4)c3n2)c(=O)n(-c2ccccc2)n1C | 103 | 11 | 1 | 104 | 6
COc1cccc(OCc2cc(C(=O)N(C)CCOc3ccc(C)cc3)no2)c1 | 96 | . | . | 92 | -2
O=C(N/N=C/c1ccccc1OC(F)F)NC1CCCCC1 | 88 | . | . | 82 | -23
CC(=O)NNC(=O)c1sc(=S)n(C)c1C | 95 | . | . | -5.0* | 1
CN1C(=O)[C@H]2[C@@H](/C=C/c3ccccc3)N3C(=O)CN(CC4CC4)C(=O)[C@@]3(C)[C@H]2C1=O | 99 | . | . | 97 | 7
